Measurements published in ChEMBL document CHEMBL1833791, “Synthesis and biological evaluation of α,β-unsaturated lactones as potent immunosuppressive agents” (Bioorg Med Chem Lett, 2011).
The source made the active and inactive calls. The rule behind the calls is not given here.

Legend:
[1] = test system: Jurkat; assay: Immunosuppressive activity in human Jurkat T cells assessed as inhibition of PMA-induced IL-2 production at 10 uM after 13 hrs by ELISA relative to control; type: functional
Summary of the method: (§1)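 Jurkat T lymphocytes at 1 × 10^6 cells/mL were given compound at 1 μM or 10 μM final, then stimulated with 5 nM ionomycin plus 500 nM PMA for 13 h at 37 °C. Cells were spun down and supernatant IL-2 was measured by sandwich ELISA (anti-human IL-2 capture, biotinylated anti-human IL-2 detection). Values are % inhibition versus DMSO negative control, from at least three experiments.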

[2] = test system: Jurkat; assay: Immunosuppressive activity in human Jurkat T cells assessed as inhibition of PMA-induced IL-2 production at 1 uM after 13 hrs by ELISA relative to control; type: functional; summary of the method: as §1
[3] = test system: Jurkat; assay: Immunosuppressive activity in human Jurkat T cells assessed as inhibition of PMA-induced IL-2 production after 13 hrs by ELISA; type: functional, cell-based

IC50 [3]	SMILES	inhibition at 10 µM [1]	inhibition at 1 µM [2]	inhibition [2]	inhibition [1]
0.908 µM	O=C1C=CCC(c2csc3ccccc23)O1 (centres undefined)	100%	77.1%		
0.166 µM	O=C1C=CCC(c2ccccc2)O1 (centres undefined)	82.6%	89.7%		
	O=C1C=CCC(c2cnc3ccccc3c2)O1 (centres undefined)	98.7%	41.5%		
	Cc1ccccc1C1CC=CC(=O)O1 (centres undefined)	86.1%	15.2%		
	COc1ccc(C2CC=CC(=O)O2)cc1 (centres undefined)	87.2%	39.8%		
	O=C1C=CCC(c2ccsc2)O1 (centres undefined)	46.2%		inactive	
	O=C1C=CCC(C(c2ccccc2)c2ccccc2)O1 (centres undefined)	89.2%	18.7%		
0.0669 µM	O=C1C=CCC(c2cc3ccccc3o2)O1 (centres undefined)	100%	100%		
1.57 µM	O=C1C=CCC(CC23CC4CC(CC(C4)C2)C3)O1 (centres undefined)	100%	57.4%		
	O=C1C=CCC(c2cccs2)O1 (centres undefined)	59.6%		inactive	
	O=C1C=CCC(/C=C/c2ccccc2)O1 (centres undefined)	90.1%	12.7%		
0.396 µM	O=C1C=CCC(Cc2ccc3ccccc3c2)O1 (centres undefined)	100%	67.7%		
	O=C1C=CCC(c2ccc(OCc3ccccc3)cc2)O1 (centres undefined)	98.9%	28%		
	Cc1cccc(C2CC=CC(=O)O2)c1 (centres undefined)	64.5%	47.9%		
	O=C1C=CCC(c2ccnc3ccccc23)O1 (centres undefined)	100%	27.8%		
	Cc1ccc(C2CC=CC(=O)O2)c2ccccc12 (centres undefined)	100%	57.4%		
	COc1cccc(C2CC=CC(=O)O2)c1 (centres undefined)	90.4%		inactive	
	COc1ccccc1C1CC=CC(=O)O1 (centres undefined)	89.2%	11%		
0.142 µM	Cc1ccc(C2CC=CC(=O)O2)cc1 (centres undefined)	80.6%	89%		
	O=C1C=CCC(c2ccc3ccccc3c2)O1 (centres undefined)	97.2%	37.5%		
	O=C1C=CCC(c2ccco2)O1 (centres undefined)	21.7%		inactive	
	O=C1C=CCC(c2cccc3ccccc23)O1 (centres undefined)	100%	72.5%		
	O=C1C=CCC(c2ccoc2)O1 (centres undefined)			inactive	inactive
	Cc1ccc2ccccc2c1C1CC=CC(=O)O1 (centres undefined)	75.5%	6.4%		
